Laboratory results published in ChEMBL document CHEMBL4043094, “Azobenzene-containing photoswitchable proteasome inhibitors with selective activity and cellular toxicity” (Bioorg Med Chem, 2017).

Columns and labels:
[1] = Inhibition of caspase-like activity of 20S proteasome in rabbit 20S proteasome pre-incubated for 10 mins before Suc-Leu-Leu-Val-Tyr-AMC substrate addition and measured after 2 hrs by fluorescence assay; design: species or system Oryctolagus cuniculus
Procedure, shortened: (§1)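 IC50 (nM) was determined for each compound twice: in its non-irradiated form and again after light irradiation.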

[2] = Inhibition of chymotrypsin-like activity of 20S proteasome in rabbit 20S proteasome pre-incubated for 10 mins before Suc-Leu-Leu-Val-Tyr-AMC substrate addition and measured after 2 hrs by fluorescence assay; design: species or system Oryctolagus cuniculus; procedure, shortened: as §1
[3] = tested on: MCF-10A; assay: Cytotoxicity against human MCF10A cells at 5000 nM incubated for 48 hrs by 7AAD dye based flow cytometry; assay type: cell-based; details: 5 µM
[4] = tested on: HCT-116; assay: Cytotoxicity against human HCT116 cells incubated for 48 hrs by 7AAD dye based flow cytometry; assay type: functional; details: HCT-116, 48 h, read-out: LD50 (the source's name)
Procedure, shortened: (§2)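 Apoptosis dose-response over 48 h treatment. Each inhibitor was tested in two forms: the thermally adapted trans state and the cis photostationary state.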

[5] = tested on: MDA-MB-468; assay: Cytotoxicity against human MDA-MB-468 cells incubated for 48 hrs by 7AAD dye based flow cytometry; assay type: functional; details: MDA-MB-468, 48 h, read-out: LD50 (the source's name); procedure, shortened: as §2
[6] = Stability in DMSO; assay type: physicochemical
[7] = Cytotoxicity against human MCF10A cells incubated for 48 hrs by 7AAD dye based flow cytometry; assay type: cell-based, MCF-10A; details: read-out: LD50

Compound | IC50 [1] | IC50 [2] | Activity [3] | CC50 [4] | CC50 [5] | Stability [6] | CC50 at 48 h [7]
Cc1cc(C)cc(/N=N/c2cccc(C(=O)N[C@H](C(=O)N[C@@H](CC(C)C)B3OC4C[C@@H]5C[C@@H](C5(C)C)[C@]4(C)O3)[C@@H](C)O)c2)c1 (stereo not given in full) | 1620 nM | 55 nM | – | – | – | – | –
CC(C)C[C@H](NC(=O)[C@H](Cc1ccc(/N=N/c2ccc(-c3ccccc3)cc2)cc1)NC(=O)OC(C)(C)C)B1OC2C[C@@H]3C[C@@H](C3(C)C)[C@]2(C)O1 (stereo not given in full) | 460 nM | 11 nM | Non-Toxic | 1030 nM | 246 nM | – | –
CC(C)C[C@H](NC(=O)[C@@H](NC(=O)c1cccc(/N=N/c2ccccc2)c1)[C@@H](C)O)B1OC2C[C@@H]3C[C@@H](C3(C)C)[C@]2(C)O1 (stereo not given in full) | 868 nM | 17 nM | – | – | – | – | –
CC(C)C[C@H](NC(=O)[C@H](Cc1ccc(/N=N/c2ccccc2)cc1)NC(=O)OC(C)(C)C)B1OC2C[C@@H]3C[C@@H](C3(C)C)[C@]2(C)O1 (stereo not given in full) | 107 nM | 10 nM | – | – | – | – | –
Cc1cc(C)cc(/N=N\c2ccc(C[C@H](NC(=O)OC(C)(C)C)C(=O)N[C@@H](CC(C)C)B3OC4C[C@@H]5C[C@@H](C5(C)C)[C@]4(C)O3)cc2)c1 (stereo not given in full) | 214 nM | 41 nM | – | – | – | – | –
Cc1cc(C)cc(/N=N/c2ccc(C[C@H](NC(=O)OC(C)(C)C)C(=O)N[C@@H](CC(C)C)B3OC4C[C@@H]5C[C@@H](C5(C)C)[C@]4(C)O3)cc2)c1 (stereo not given in full) | 211 nM | 53 nM | – | – | – | – | –
CC(C)C[C@H](NC(=O)[C@@H](NC(=O)c1cccc(/N=N\c2ccc(-c3ccccc3)cc2)c1)[C@@H](C)O)B1OC2C[C@@H]3C[C@@H](C3(C)C)[C@]2(C)O1 (stereo not given in full) | 727 nM | 29 nM | – | – | – | – | –
CC(C)C[C@H](NC(=O)[C@H](Cc1ccc(/N=N\c2ccccc2)cc1)NC(=O)OC(C)(C)C)B1OC2C[C@@H]3C[C@@H](C3(C)C)[C@]2(C)O1 (stereo not given in full) | 110 nM | 12 nM | – | – | – | – | –
CC(C)C[C@H](NC(=O)[C@@H](NC(=O)c1cccc(/N=N\c2ccccc2)c1)[C@@H](C)O)B1OC2C[C@@H]3C[C@@H](C3(C)C)[C@]2(C)O1 (stereo not given in full) | 759 nM | 84 nM | – | – | – | – | –
CC(C)C[C@H](NC(=O)[C@@H](NC(=O)c1cccc(/N=N/c2ccc(-c3ccccc3)cc2)c1)[C@@H](C)O)B1OC2C[C@@H]3C[C@@H](C3(C)C)[C@]2(C)O1 (stereo not given in full) | 498 nM | 22 nM | – | – | – | – | –
Cc1cc(C)cc(/N=N\c2cccc(C(=O)N[C@H](C(=O)N[C@@H](CC(C)C)B3OC4C[C@@H]5C[C@@H](C5(C)C)[C@]4(C)O3)[C@@H](C)O)c2)c1 (stereo not given in full) | 1630 nM | 249 nM | – | – | – | – | –
CC(C)C[C@H](NC(=O)[C@H](Cc1ccccc1)NC(=O)c1cnccn1)B(O)O [BORTEZOMIB] | 76 nM | 5 nM | – | – | – | – | –
CC(C)C[C@H](NC(=O)[C@@H](NC(=O)c1cccc(-c2ccccc2)n1)[C@@H](C)O)B(O)O [DELANZOMIB] | 59 nM | 10 nM | – | – | – | – | –
CC(C)C[C@H](NC(=O)[C@H](Cc1ccc(/N=N\c2ccc(-c3ccccc3)cc2)cc1)NC(=O)OC(C)(C)C)B1OC2C[C@@H]3C[C@@H](C3(C)C)[C@]2(C)O1 (stereo not given in full) | 303 nM | 54 nM | – | 212 nM | 144 nM | > 48 h | 683 nM
